Assay results published in ChEMBL document CHEMBL1143166, “Derivatives of 4-amino-6-hydroxy-2-mercaptopyrimidine as novel, potent, and selective A3 adenosine receptor antagonists” (J Med Chem, 2008).
pIC50, pKi: −log10 of the molar value.

How the values were obtained:
[1] = molecular target: T1, Adenosine receptor A2a (Homo sapiens, UniProt P29274); test: Displacement of [3H]NECA from human adenosine A2A receptor expressed in CHO cells at 10 uM; type: cell-based
Method in brief: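 Membranes (80 µg) from hA2A-expressing CHO cells incubated 90 min at 25 °C in 50 mM Tris-HCl, 2 mM MgCl2, 2 U/mL ADA, pH 7.4, with 30 nM [3H]NECA and compound at 10 µM. Nonspecific binding defined with 100 µM NECA.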

[2] = molecular target: T2, Adenosine receptor A1 (Homo sapiens) (UniProt P30542); test: Displacement of […] from human adenosine A1 receptor expressed in CHO cells at 10 uM; type: cell-based
T2 sequence (whole entry): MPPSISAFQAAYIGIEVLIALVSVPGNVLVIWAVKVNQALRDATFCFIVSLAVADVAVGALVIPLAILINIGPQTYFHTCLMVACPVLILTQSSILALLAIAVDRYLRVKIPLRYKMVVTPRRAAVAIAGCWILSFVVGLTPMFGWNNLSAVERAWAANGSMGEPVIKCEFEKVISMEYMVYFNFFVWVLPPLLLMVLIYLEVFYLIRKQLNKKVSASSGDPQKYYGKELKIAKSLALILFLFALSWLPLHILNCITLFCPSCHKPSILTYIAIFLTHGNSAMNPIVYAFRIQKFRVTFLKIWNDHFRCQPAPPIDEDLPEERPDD
Method in brief: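 Membranes (50 µg protein) from CHO cells stably expressing hA1 incubated 180 min at 25 °C in 50 mM Tris-HCl, 2 mM MgCl2, 2 U/mL ADA, pH 7.4, with 3 nM [3H]DPCPX and compound at 10 µM. Nonspecific binding defined with 50 µM R-PIA.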

[3] = molecular target: T3, Adenosine receptor A2b (Homo sapiens, UniProt P29275); test: Antagonist activity at human adenosine A2B receptor expressed in CHO cells assessed as inhibition of NECA-mediated cAMP accumulation; type: functional, cell-based
T3 sequence (P29275 whole entry): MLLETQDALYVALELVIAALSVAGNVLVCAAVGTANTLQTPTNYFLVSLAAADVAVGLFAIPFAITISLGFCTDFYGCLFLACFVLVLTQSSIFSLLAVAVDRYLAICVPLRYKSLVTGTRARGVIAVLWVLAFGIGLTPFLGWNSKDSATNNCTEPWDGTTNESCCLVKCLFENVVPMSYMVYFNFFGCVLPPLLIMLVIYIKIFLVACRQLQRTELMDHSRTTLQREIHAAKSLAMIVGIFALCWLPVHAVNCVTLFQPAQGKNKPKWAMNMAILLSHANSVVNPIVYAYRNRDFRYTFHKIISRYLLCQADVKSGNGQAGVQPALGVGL
Method in brief: (§1)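 hA2B-transfected CHO cells grown 48 h after plating, then preincubated 15 min at 37 °C in DMEM with Ro20-1724 (20 µM) and ADA (1 U/mL). Compound (1 nM–10 µM; single-point 10 µM) given 15 min at 37 °C, then 100 nM NECA. Stopped with 0.4 N HCl, neutralized with KOH. cAMP by competitive binding to bovine adrenal binding protein with [3H]cAMP. Mean ± SEM, four experiments in triplicate.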

[4] = molecular target: T4, Adenosine receptor A2b (Homo sapiens) (UniProt P29275); test: Antagonist activity at human adenosine A2B receptor expressed in CHO cells assessed as inhibition of NECA-mediated cAMP accumulation at 10 uM; type: functional, cell-based; method in brief: as §1
T4 sequence (whole entry): T3 sequence (P29275 whole entry)

[5] = molecular target: T5, Adenosine receptor A1 (Homo sapiens, UniProt P30542); test: Displacement of […] from human adenosine A1 receptor expressed in CHO cells; type: cell-based
T5 sequence (P30542 whole entry): T2 sequence (whole entry)

[6] = molecular target: T1, Adenosine receptor A2a; test: Displacement of [3H]NECA from human adenosine A2A receptor expressed in CHO cells; type: cell-based
[7] = molecular target: T6, Adenosine receptor A3 (Homo sapiens) (UniProt P0DMS8); test: Displacement of [125I]AB-MECA from human adenosine A3 receptor expressed in CHO cells at 1 uM; type: cell-based
T6 sequence (whole entry): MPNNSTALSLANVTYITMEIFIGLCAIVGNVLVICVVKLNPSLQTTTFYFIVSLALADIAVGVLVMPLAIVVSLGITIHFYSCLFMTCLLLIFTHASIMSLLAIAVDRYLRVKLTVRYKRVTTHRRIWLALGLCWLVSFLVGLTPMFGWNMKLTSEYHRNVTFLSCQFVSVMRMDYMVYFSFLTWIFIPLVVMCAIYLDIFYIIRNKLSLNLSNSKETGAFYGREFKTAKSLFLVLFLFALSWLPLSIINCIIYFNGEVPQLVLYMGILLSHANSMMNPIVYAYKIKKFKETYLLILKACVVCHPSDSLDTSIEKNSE

T1 sequence (P29274 whole entry): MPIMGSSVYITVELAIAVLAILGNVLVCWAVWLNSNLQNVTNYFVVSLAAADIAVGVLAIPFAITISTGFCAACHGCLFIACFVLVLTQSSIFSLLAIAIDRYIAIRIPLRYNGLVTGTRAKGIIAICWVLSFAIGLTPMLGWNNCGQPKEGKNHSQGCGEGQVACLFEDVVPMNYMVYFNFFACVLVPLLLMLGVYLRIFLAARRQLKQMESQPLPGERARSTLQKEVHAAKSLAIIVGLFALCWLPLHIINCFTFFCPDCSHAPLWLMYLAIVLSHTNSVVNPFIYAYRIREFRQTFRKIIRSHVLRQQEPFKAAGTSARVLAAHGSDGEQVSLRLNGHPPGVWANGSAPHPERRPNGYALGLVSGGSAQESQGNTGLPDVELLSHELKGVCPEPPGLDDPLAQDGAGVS

SMILES | inhibition [1] [%] | inhibition [2] [%] | pIC50 [3] | inhibition [4] [%] | pKi [5] | pKi [6] | inhibition [7] [%]
CCCSc1nc(NC(C)=O)cc(OCc2ccc(Cl)cc2)n1 | 43 | 17 | < 5.00 | 0 | – | – | –
CCCSc1nc(NC(C)=O)cc(OCc2ccccc2Cl)n1 | – | – | – | – | 5.74 | 5.38 | –
CCSc1nc(NC(C)=O)cc(OCc2ccc(Cl)cc2)n1 | 56 | – | < 5.00 | 10 | 5.35 | – | –
CCC(=O)Nc1cc(OC)nc(SC)n1 | 21 | 2 | – | – | – | – | 51
CCCSc1nc(NC(C)=O)cc(OCc2ccccc2)n1 | 36 | – | – | – | 5.61 | – | –
CCCSc1nc(NC(C)=O)cc(OCCc2ccccc2)n1 | 27 | – | < 5.00 | 13 | 5.68 | – | –
CCCSc1nc(NC(C)=O)cc(OCc2cccc(Cl)c2)n1 | 41 | – | – | – | 6.24 | – | –
CCCOc1cc(NC(=O)CC)nc(SCCC)n1 | – | – | – | – | 5.84 | 7.15 | –
CCCOc1cc(NC(C)=O)nc(SCCC)n1 | 30 | – | – | – | 5.26 | – | –
CCCSc1nc(NC(=O)CC)cc(OC)n1 | 4 | – | – | – | 6.31 | – | –
CCCSc1nc(NC(C)=O)cc(OCC2CCCCC2)n1 | 33 | 43 | – | – | – | – | –
CCCSc1nc(NC(C)=O)cc(OCc2ccc(Cl)cc2Cl)n1 | 29 | 46 | – | – | – | – | –
CCCOc1cc(NC(C)=O)nc(SC)n1 | – | 7 | – | – | – | 5.95 | –
CCCOc1cc(NC(C)=O)nc(SCc2ccccc2)n1 | 23 | 34 | – | – | – | – | –
CCCSc1nc(NC(C)=O)cc(OCc2ccc(OC)cc2)n1 | 47 | – | < 5.00 | 0 | 5.61 | – | –
CCCCSc1nc(NC(C)=O)cc(OCc2ccc(Cl)cc2)n1 | 26 | 0 | – | – | – | – | –
COc1cc(NC(C)=O)nc(SC)n1 | 29 | 30 | – | – | – | – | 49
CCCOc1cc(NC(=O)CC)nc(SC)n1 | – | 19 | – | – | – | 6.40 | –
CCCSc1nc(NC(C)=O)cc(OC)n1 | 10 | 43 | – | – | – | – | –
